Data: BindingDB's records for doi:10.1021/jm00001a007 (Sandoz Pharma, 1995)
Values joined by “and” are separate entries in the source; they are usually repeats but may differ in a detail not shown here. Identical values can stand only once. Counter-ions that a name gives are not always drawn.

How the values were obtained:
D(1A) dopamine receptor = D(1A) dopamine receptor (Bos taurus, UniProt Q95136); assay: Binding affinity towards Dopamine receptor D1 of calf striatal tissue using [3H]SCH-23390
Outline: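 Calf striatal membranes, [3H]SCH-23390. Nonspecific binding defined with 1 μM unlabeled SCH-23390. IC50 from displacement curves converted via Cheng–Prusoff to KD, expressed as pKD.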

D(2) dopamine receptor = D(2) dopamine receptor (Bos taurus, UniProt P20288); assay: Binding affinity towards Dopamine receptor D2 of calf striatal tissue using [3H]spiperone
Outline: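 Calf striatal membranes, [3H]spiperone. Cinanserin (0.5 μM) masked 5-HT2A sites; nonspecific binding defined with haloperidol (5 μM). Displacement IC50 converted to KD (Cheng–Prusoff), reported as pKD.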

[1] = target: T1, Alpha-1A adrenergic receptor (Bos taurus, UniProt P18130); assay: Binding affinity towards Alpha-1 adrenergic receptor of calf brain cortex using [3H]prazosin
T1 sequence (P18130 whole entry): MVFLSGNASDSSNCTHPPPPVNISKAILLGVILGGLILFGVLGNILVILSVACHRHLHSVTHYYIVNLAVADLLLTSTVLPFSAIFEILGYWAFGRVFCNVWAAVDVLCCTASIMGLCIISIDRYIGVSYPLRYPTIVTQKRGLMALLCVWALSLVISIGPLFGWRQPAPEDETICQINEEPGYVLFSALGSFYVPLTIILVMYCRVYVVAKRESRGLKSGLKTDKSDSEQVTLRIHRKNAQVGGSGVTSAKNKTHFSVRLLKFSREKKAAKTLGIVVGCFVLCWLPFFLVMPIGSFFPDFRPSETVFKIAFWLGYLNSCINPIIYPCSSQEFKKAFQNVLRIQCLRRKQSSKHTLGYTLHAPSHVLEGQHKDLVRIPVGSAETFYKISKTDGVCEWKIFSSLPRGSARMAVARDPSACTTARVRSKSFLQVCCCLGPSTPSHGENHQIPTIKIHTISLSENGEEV
Outline: (§1)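 Membranes from fresh calf brain cortex. Nonspecific binding defined with 10 μM phentolamine for α1 ([3H]prazosin) and with 1 μM unlabeled clonidine for α2 ([3H]clonidine). IC50 converted to KD (Cheng–Prusoff), given as pKD.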

[2] = target: T2, Alpha-2A adrenergic receptor (Bos taurus, UniProt Q28838); assay: Binding affinity towards Alpha-2 adrenergic receptor of calf brain cortex using [3H]clonidine; outline: as §1
T2 sequence (Q28838 whole entry): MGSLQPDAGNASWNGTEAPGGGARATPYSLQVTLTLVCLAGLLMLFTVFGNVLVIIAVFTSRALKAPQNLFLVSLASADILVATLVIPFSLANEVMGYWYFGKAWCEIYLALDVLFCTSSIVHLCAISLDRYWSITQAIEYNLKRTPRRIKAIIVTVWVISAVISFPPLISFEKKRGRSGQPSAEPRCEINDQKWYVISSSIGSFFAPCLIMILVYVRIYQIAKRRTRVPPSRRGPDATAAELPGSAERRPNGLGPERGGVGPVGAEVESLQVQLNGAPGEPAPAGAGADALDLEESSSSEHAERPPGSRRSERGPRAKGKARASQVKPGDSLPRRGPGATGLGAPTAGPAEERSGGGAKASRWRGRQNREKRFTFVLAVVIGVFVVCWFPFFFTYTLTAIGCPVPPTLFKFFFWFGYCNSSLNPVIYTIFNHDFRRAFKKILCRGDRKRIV

[3] = target: 5-hydroxytryptamine 2A receptor; assay: Binding affinity towards 5-hydroxytryptamine 2A receptor in rat cortex preparations using [3H]ketanserin
Outline: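 5-HT2 sites: rat cortex for 2A ([3H]ketanserin), porcine choroid plexus for 2C ([3H]mesulergine). Nonspecific binding defined with 10 μM mianserin. Displacement-curve IC50 converted to KD via Cheng–Prusoff; expressed as pKD.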

D(2) dopamine receptor, sequence (P20288 whole entry): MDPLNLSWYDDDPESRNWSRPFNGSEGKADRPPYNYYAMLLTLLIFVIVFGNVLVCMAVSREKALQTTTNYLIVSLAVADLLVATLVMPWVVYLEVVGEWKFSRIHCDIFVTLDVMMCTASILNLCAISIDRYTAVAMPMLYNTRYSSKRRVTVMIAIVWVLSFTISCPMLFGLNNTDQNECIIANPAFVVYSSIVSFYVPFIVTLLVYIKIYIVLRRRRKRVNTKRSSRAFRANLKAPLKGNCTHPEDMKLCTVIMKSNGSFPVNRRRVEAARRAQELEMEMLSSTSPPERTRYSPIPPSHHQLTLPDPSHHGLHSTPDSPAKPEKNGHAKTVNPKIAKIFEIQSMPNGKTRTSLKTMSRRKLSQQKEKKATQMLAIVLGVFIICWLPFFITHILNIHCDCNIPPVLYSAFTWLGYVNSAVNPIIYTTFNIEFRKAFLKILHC
D(1A) dopamine receptor, sequence (Q95136 whole entry): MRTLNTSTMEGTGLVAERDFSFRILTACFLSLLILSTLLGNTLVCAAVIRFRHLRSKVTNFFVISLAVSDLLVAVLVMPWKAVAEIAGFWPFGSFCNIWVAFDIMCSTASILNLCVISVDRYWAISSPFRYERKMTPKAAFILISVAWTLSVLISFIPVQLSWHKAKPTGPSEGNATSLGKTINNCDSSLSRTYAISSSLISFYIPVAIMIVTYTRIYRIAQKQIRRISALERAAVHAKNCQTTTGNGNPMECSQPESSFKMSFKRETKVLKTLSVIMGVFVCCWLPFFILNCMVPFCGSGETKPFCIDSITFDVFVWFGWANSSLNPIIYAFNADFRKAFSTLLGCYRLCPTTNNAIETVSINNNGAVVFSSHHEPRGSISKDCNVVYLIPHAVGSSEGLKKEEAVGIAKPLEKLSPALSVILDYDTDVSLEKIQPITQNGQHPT

CN1CC[C@@H]2CN3CCc4cccc(c43)[C@@H]2C1 [SDZ SER 082 FUMARATE]
Kd (D(1A) dopamine receptor): < 10000 nM
Kd (D(2) dopamine receptor): < 10000 nM
Kd [1]: 1000 nM and 999 nM
Kd [2]: 999 nM and 1000 nM
Kd [3]: 631 nM
